High-throughput results as filed in PubChem.
In the library only some 3.2% were active in any assay of this set; here they are far more common.
PfHsp90 yeast 2 – inhibits growth of yeast expressing Plasmodium falciparum Hsp90; inhibition, % at 9.4 µM; S. cerevisiae expressing PfHsp90, BacTiter-Glo ATP, 48 h; yeast lacking PDR1 and PDR3 efflux regulators; 310,000 compounds, 0.32% hits;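 active means every replicate shows inhibition above about 80%, whatever the replicate mean, limit read from the data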;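 further: 0% = DMSO neutral controls and 100% = 20 µM radicicol positive controls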
S100A4 MyoIIA – inhibitors of human S100A4 binding to myosin IIA peptide | AID 652163 | P26447 | inhibition, % at 10.7 µM | 360,000 compounds, 0.14% hits | S100A4/TAMRA-MyoIIA peptide fluorescence polarization;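 active means mean inhibition of at least 70% across replicates, with every replicate also reaching that level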
Target sequence (P26447 whole entry, looked up): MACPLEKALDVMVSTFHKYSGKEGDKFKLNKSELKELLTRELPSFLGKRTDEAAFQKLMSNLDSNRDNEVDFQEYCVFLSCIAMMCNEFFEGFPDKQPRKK
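Test system: S100A4 monomer protein. Medium: HEPES buffer with Ca2+, pH 7.2. Reagent: fluorescent myosin IIA peptide, 5 nM. Compound dosing: single-point compound testing. Timing: 5 min between mix addition and reading. Benchmarks: DMSO neutral and TFP positive wells.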
DENV2 CPE – inhibitors of DENV2 cytopathic effect | CPE inhibition, % at 9.99 µM | DENV2-infected cells, cytopathic effect rescue, plate reader | 350,000 compounds, 1.7% hits | AID 651640; in the data active means CPE inhibition above about 20%, passing the limit was not always enough; tested in BHK-21 cells;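 further: 0% = median of neutral control wells and 100% = median of positive control wells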
Ecoli rRNA inh – selective bacterial rRNA inhibition in E. coli | 350,000 compounds, 1.6% hits | AID 720706 | GFP signal change (wild-type ribosome), % (no concentration beside the values) | E. coli WT GFP vs humanized-ribosome RFP mutants, fluorescence, 24 h; active compounds read low; DMSO median 0, no signal -100;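 active means significant combined selectivity score with lowered wild-type GFP, culture density cut under 30%, mutant RFP and density less affected; inactive means any of these conditions unmet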
Cneo AK release – Cryptococcus neoformans lysis via adenylate kinase release | C. neoformans lysis, adenylate kinase release luminescence, 4 h; normalised: neutral wells 0, clomiphene wells 100 | lysis activity, % at 15 µM | 360,000 compounds, 0.2% hits;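 active means mean lysis activity across replicates of at least 80%, whatever share of replicates individually reach that level; inactive means mean lysis activity below 80%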
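read-out = cell lysis signal | test system = log-phase Cryptococcus neoformans yeast cells | input = cells at 5 × 10^6 per mL | medium = fresh YPD growth medium | signal = luminescent adenylate kinase detection reagent | timing = 4 h at 37 °C static, read 1 h later | dosing = single dose | controls = Clomiphene as positive lysis control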
MLL AF4-AF9 inh – inhibitors of human MLL-AF4/AF9 interaction; P42568; AlphaScreen, biotin-AF4 peptide binding to FLAG-AF9; inhibition, % at 10 µM; 350,000 compounds, 0.47% hits; AID 651704;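 active means every replicate reaching a set inhibition limit, whatever the replicate mean, cut at about 25% in these data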;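 further: 0% = plate neutral control median and 100% = total signal loss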
The depositor's hits bear a star; ? = inconclusive; . = no result shown.

SMILES	PfHsp90 yeast 2	S100A4 MyoIIA	DENV2 CPE	Ecoli rRNA inh	Cneo AK release	MLL AF4-AF9 inh
COc1ccc(S(=O)(=O)N(C)C[C@H]2Oc3c(NS(=O)(=O)c4ccc(C)cc4)cccc3C(=O)N([C@H](C)CO)C[C@@H]2C)cc1	.	47	.	2	.	-1
COc1ccc(Cc2nnc(-c3cccc(C)c3)o2)cc1OC	4	.	.	.	-1	.
COc1ccc(/C=C/C(=O)NC(=S)Nc2cc([N+](=O)[O-])ccc2O)cc1OC	-24	-7	-3	-17*	.	2
CCN1[C@@H]2Cn3c(ccc(C4=CCCCC4)c3=O)[C@H]1[C@@H](C(=O)NCC(F)(F)F)[C@@H]2CO	.	.	.	5	.	.
C[C@H](CO)N1C[C@H](C)[C@H](CN(C)Cc2ccc(C(F)(F)F)cc2)Oc2ccc(NC(=O)C3CCCCC3)cc2C1=O	.	0	-8	-3	-4	2
CCOC(=O)CCCCCC(=O)Nc1ccc2c(c1)CC(=O)N([C@@H](C)CO)C[C@H](C)[C@@H](CN(C)C(=O)Nc1ccc3c(c1)OCO3)O2	0	7	46*	6	-2	-10
CCOc1ccc(CCNC(=O)CCc2nc3ccccc3[nH]2)cc1OCC	-15	-1	2	-20*	.	-1
O=C(Cc1ccccn1)NCC[C@H]1CC[C@@H](NC(=O)c2ccccc2F)[C@@H](CO)O1	.	4	40*	2	27	-1
O=C(NCc1cccc(F)c1)Nc1nnc([C@H]2C[C@H](O)[C@@H](CO)O2)s1	.	-5	31*	18	-2	4
C[C@@H]1CN([C@H](C)CO)C(=O)c2cccc(NC(=O)C3CC3)c2O[C@H]1CN(C)Cc1ccncc1	.	8	-3	2	2	-7
Cc1cccc(NC(=S)NCC(C)CSc2ccc(Cl)cc2)c1 (stereo not drawn)	-82	0	7	-37	.	-52
CCn1nc(C)cc1C(=O)N1CCCC(C(=O)c2ccc(Oc3ccccc3)cc2)C1 (stereo not drawn)	-16	1	12	-18	2	0
COc1ccc(CN(C)C[C@@H]2Oc3ccc(NC(=O)NC(C)C)cc3CC(=O)N([C@H](C)CO)C[C@@H]2C)cc1	.	5	4	2	43	-2
CCOC(=O)N1CCN(CC(=O)Nc2c(C(=O)OC)[nH]c3cccc(Cl)c23)CC1	-3	0	4	-15*	.	-5
COc1ccc2c3c(n(C)c2c1)[C@H](CO)NCC31CN(C(=O)c2ccc(F)cc2)C1	.	.	69*	0	.	3
NNC(=O)c1cccc(S(=O)(=O)Nc2cc(Cl)ccc2Cl)c1	3	6	-1	-20*	.	-9
O=C([C@H]1[C@H](CO)[C@H]2Cn3c(ccc(-c4cccc(F)c4)c3=O)[C@H]2N1Cc1cocn1)N1CCCCC1	.	-13	-6	1	1	0
C[C@H]1CN([C@@H](C)CO)S(=O)(=O)c2ccc(-c3ccncc3)cc2O[C@@H]1CN(C)C(=O)c1ccc2c(c1)OCO2	.	-6	26*	-7	0	1
CC(CNC(=O)Cn1ccc(NC(=O)OCc2ccccc2)nc1=O)c1ccccc1 (stereo not drawn)	6	-4	36*	2	1	3
C[C@@H]1CCCCO[C@H](CN(C)S(=O)(=O)c2cccs2)[C@@H](C)CN([C@H](C)CO)C(=O)c2cc(NC(=O)Nc3cccc4ccccc34)ccc2O1	.	.	-1	4	-1	.
CCOc1ccc(Nc2nc(N)c([N+](=O)[O-])c(N3CCOCC3)n2)cc1	-4	-8	-3	20	0	-2
Cc1ccccc1-c1cc(C(=O)O)nn1CC1CC(c2cccc([N+](=O)[O-])c2)=NO1 (stereo not drawn)	-2	10	126*	-8	3	-9
CN1CCN(C(=O)C[C@H]2CC[C@H]3[C@@H](COC[C@H](O)CN3S(=O)(=O)c3cccc(Cl)c3)O2)CC1	.	51	0	-3	0	-4
C[C@@H]1CCCCO[C@H](CN(C)C(=O)c2ccncc2)[C@@H](C)CN([C@H](C)CO)C(=O)c2cc(NC(=O)CCC(F)(F)F)ccc2O1	.	.	8	5	-1	.
C[C@@H]1CN([C@H](C)CO)C(=O)Cc2cc(NC(=O)c3ccncc3)ccc2O[C@@H]1CN(C)C(=O)NC1CCCCC1	.	3	0	2	36	-2
SMILES	PfHsp90 yeast 2	S100A4 MyoIIA	DENV2 CPE	Ecoli rRNA inh	Cneo AK release	MLL AF4-AF9 inh
O=C1N[C@H](Cc2ccccc2)COC(=O)[C@H](Cc2ccc(F)cc2)C/C=C\C[C@H]1CC(=O)N(CCO)Cc1ccccc1	5	-4	?	-1	-8	-3
O=C(Nc1ccc(Cl)c(Cl)c1)Nn1cnnc1	18	1	13	-22*	-6	3
CC(=O)N1CC(C)Sc2ccc(S(=O)(=O)NCCc3ccccc3)cc21 (stereo not drawn)	-9	1	-2	-25*	6	-2
COc1ccccc1CNC(=O)C1CCC(CNS(=O)(=O)c2cccs2)CC1 (stereo not drawn)	-12	0	-4	-2	2	0
Cc1ccc(S(=O)(=O)N(C)C[C@@H]2Oc3ccc(NC(=O)CCC(F)(F)F)cc3CC(=O)N([C@@H](C)CO)C[C@H]2C)cc1	.	13	8	-4	1	2
CC[N+](CC)(CC)CCCCOc1ccc2c(c1)C(=O)c1cc(OCCCC[N+](CC)(CC)CC)ccc1-2	-3	2	3	-54*	-3	0
COc1ccccc1NC(=O)CSc1ccc(-c2cccs2)nn1	-2	-2	6	-27*	.	2
Cc1cc(-c2nn(-c3ccccc3F)cc2CN2CCC(O)CC2)c(C)s1	-20	-5	12	1	-3	1
O=C(CSc1nc2scc(-c3ccccc3)c2c(=O)[nH]1)N1CCCCC1	4	-4	0	-35*	-5	-3
OC(c1ccc(F)c(F)c1)c1nc(-c2ccccc2)cs1 (stereo not drawn)	.	-11	7	-70	11	-8
Nc1cccc(Oc2c(F)c(F)c(Oc3cccc(N)c3)c(F)c2F)c1	85*	-5	9	-19	-2	-1
